One compound from ChEMBL document CHEMBL4400543, “Identification and Characterization of AES-135, a Hydroxamic Acid-Based HDAC Inhibitor That Prolongs Survival in an Orthotopic Mouse Model of Pancreatic Cancer” (J Med Chem, 2019) can be followed below.

The test system of one series is Panc1005. Description: Cytotoxicity against human Panc 10.05 cells assessed as reduction in tumor spheroid area after 72 hrs by Alamar Blue assay. In kind it is functional, cell-based. Conditions: Panc1005, 72 h. Put shortly:
(§1)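 3D spheroids of patient-derived PDAC cells (tomato red) alone or with CAF19 cells, plus CAF cultures. Imaging read-outs: area is the μ2 of objects above a tomato red intensity threshold; intensity is summed red or green pixel fluorescence after background removal. n = 3–5.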

The target of series [1] is T1, Protein deacetylase HDAC6 (Homo sapiens, UniProt Q9UBN7).
T1 sequence (Q9UBN7 whole entry): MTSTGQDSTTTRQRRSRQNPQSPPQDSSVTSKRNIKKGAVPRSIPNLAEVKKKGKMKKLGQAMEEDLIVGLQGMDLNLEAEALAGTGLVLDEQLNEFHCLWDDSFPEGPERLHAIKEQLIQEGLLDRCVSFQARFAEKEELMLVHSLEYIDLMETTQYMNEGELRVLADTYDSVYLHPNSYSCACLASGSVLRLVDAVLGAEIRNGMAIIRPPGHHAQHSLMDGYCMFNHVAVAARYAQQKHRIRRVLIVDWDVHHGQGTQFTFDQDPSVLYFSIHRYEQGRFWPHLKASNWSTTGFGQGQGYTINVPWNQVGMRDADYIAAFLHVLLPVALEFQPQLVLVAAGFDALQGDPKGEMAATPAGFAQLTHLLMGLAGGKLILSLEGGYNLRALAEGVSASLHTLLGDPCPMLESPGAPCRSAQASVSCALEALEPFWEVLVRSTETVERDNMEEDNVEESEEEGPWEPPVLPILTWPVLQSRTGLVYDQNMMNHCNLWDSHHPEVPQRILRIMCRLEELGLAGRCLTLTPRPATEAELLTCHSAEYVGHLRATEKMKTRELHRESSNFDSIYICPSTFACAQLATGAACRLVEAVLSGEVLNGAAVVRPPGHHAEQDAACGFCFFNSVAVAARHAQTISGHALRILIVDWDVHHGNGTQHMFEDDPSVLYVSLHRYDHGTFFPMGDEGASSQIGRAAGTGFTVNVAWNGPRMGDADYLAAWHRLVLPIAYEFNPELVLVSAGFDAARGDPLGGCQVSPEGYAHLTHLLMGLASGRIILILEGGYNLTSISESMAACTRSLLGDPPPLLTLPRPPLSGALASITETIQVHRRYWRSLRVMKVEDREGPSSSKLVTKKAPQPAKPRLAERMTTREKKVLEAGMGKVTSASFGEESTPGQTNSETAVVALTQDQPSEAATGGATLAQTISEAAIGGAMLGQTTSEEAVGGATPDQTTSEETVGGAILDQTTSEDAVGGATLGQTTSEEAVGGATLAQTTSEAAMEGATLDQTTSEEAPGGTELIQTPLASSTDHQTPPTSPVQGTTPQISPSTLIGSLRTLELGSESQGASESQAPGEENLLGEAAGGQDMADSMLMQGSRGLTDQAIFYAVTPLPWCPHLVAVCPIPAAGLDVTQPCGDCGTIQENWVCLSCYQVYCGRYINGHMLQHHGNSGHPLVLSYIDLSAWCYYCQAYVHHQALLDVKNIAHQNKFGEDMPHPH
As to the kind of experiment: Inhibition of recombinant human HDAC6 expressed in SF9 baculoviral system using FAM-labeled acetylated peptide as substrate by EMSA. Put shortly:
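Full-length recombinant human enzyme from an Sf9 baculovirus system, in 100 mM HEPES pH 7.5 with 25 mM KCl, 0.1% BSA, 0.01% Triton X-100 and 1% DMSO. Final enzyme was 0.5 nM for HDAC3, 60 nM for HDAC6 and 5.0 nM for HDAC8. FAM-acetylated peptide was 1 μM. The read-out was product/(substrate+product) by microfluidic mobility shift, with inhibition set against DMSO and no-enzyme controls (quadruplicate). Compounds were tested at 12 threefold-spaced concentrations, and IC50 came from a four-parameter sigmoid fit.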
For orientation: In EMSA bound probe runs differently from free probe, usually more slowly.

Series [2] concerns the target Signal transducer and activator of transcription 3 (Homo sapiens) (UniProt P40763). As to the kind of experiment: Inhibition of STAT3 phosphorylation at Y705 residue in human BTSC 100EF cells at 1 to 10 uM after 24 hrs by Western blot method. In kind it is cell-based. Put shortly: (§2)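 BTSCs dissociated to single cells and treated with drug or DMSO. Lysed in RIPA buffer with protease inhibitors. 20 μg lysate run on SDS-PAGE and transferred to nitrocellulose. Blocked in 5% milk, primary antibody overnight at 4 °C, then HRP secondary for 1 h.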

For a further series, the system named is Pa03C. Description: Cytotoxicity against human Pa03C cells assessed as reduction in tumor spheroid intensity after 72 hrs in presence of human CAF19 cells by Alamar Blue assay. The format is functional, cell-based. The method in brief: as §1
Series [3] can be described thus: Stability of the compound in DMSO at 10 mM after 16 hrs in presence of 100 fold excess reduced L-glutathione by 19F NMR analysis. The format is physicochemical. Conditions: 10000 µM.
Series [4] can be described thus: Selectivity ratio of IC50 for human CAF19 cells to IC50 for human Panc 10.05 cells.
For the next series, the species on record is Homo sapiens. Description: Cytotoxicity against human D458 cells at 39 nM after 72 hrs by Presto Blue assay. The format is functional, cell-based. The method in brief: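 D425 and D458 medulloblastoma cells in DMEM high glucose with 20% FBS, seeded at 1000 cells/well in medium with 1% FBS. Twofold dilutions from 20 μM down to 39 nM. Exposed 3 days at 37 °C. Presto Blue added about 4 h before fluorescence read (540–570 nm). IC50 from % viability versus log concentration.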

The target of series [5] is Signal transducer and activator of transcription 3 (Homo sapiens) (UniProt P40763). Description: Inhibition of STAT3 phosphorylation at S727 residue in human BTSC 147EF cells at 2 uM after 3 to 24 hrs by Western blot method. In kind it is cell-based. The method in brief: as §2
In general terms: Immunoblotting shows a protein as a band on a membrane.

The target of series [6] is Signal transducer and activator of transcription 5B (Homo sapiens) (UniProt P51692). Description: Inhibition of STAT5b phosphorylation at Y694 in human MV4-11 cells at 10 uM after 5 hrs by Western blot method. The format is cell-based. Put shortly: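 Run on 4–15% SDS-PAGE and transferred to PVDF. Primary antibodies 1:1000 overnight at 4 °C, HRP or fluorescent secondary 1:5000, ECL detection, β-actin loading control.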

A further series deals with MDA-MB-231. As to the kind of experiment: Cytotoxicity against human MDA-MB-231 cells after 72 hrs by CellTiter-Blue assay. The format is functional, cell-based. The following applies: MDA-MB-231, 72 h. The method in brief: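 MDA-MB-231 cells in DMEM with 10% FBS, 10 000 cells/well, treated after 24 h. Twofold dilutions from 50.0 μM, in triplicate, 0.5% DMSO vehicle. 72 h at 37 °C. CellTiter-Blue fluorescence read at 560/590 nm. IC50 by nonlinear regression.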
(The colour change of resazurin is a common sign of viable cells or microbes.)

A short description of series [7]: Half life in NSG mouse at 20 mg/kg, ip administered as single dose by HPLC-MS/MS analysis. The format is ADME, organism-based. The following applies: in vivo. Put shortly:
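NSG mice given a single 20 mg/kg IP dose in Cremophor EL/EtOH (1:1, 4% final volume)/sterile saline. Tail-vein blood at 0.5, 1, 2, 4, 8 and 24 h, n = 2. Drug quantified in serum/plasma. Half-life and clearance calculated assuming 100% bioavailability.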

Calls of active or inactive are those of the source.

Chain of Signal transducer and activator of transcription 3 (Homo sapiens) (P40763 whole entry): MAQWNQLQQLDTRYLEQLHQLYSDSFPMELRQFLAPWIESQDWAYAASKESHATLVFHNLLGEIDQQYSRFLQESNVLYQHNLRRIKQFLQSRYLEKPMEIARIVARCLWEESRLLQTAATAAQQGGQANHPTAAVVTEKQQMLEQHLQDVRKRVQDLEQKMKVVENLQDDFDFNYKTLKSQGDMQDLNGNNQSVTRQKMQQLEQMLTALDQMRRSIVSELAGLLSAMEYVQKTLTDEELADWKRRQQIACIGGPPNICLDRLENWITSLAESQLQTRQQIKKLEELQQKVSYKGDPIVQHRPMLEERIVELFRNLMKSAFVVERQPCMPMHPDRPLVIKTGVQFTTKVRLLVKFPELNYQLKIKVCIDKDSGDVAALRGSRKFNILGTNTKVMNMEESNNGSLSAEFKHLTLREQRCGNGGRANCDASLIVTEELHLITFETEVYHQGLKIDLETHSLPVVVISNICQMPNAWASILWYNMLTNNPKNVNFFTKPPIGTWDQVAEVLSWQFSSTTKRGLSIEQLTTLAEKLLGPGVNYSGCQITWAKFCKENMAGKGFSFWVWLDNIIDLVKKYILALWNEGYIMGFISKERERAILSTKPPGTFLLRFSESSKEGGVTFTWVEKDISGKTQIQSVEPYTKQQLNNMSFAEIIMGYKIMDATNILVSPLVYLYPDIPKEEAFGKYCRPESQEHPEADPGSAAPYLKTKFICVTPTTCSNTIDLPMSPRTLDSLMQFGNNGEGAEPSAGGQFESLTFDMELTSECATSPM
Chain of Signal transducer and activator of transcription 5B (Homo sapiens) (P51692 whole entry): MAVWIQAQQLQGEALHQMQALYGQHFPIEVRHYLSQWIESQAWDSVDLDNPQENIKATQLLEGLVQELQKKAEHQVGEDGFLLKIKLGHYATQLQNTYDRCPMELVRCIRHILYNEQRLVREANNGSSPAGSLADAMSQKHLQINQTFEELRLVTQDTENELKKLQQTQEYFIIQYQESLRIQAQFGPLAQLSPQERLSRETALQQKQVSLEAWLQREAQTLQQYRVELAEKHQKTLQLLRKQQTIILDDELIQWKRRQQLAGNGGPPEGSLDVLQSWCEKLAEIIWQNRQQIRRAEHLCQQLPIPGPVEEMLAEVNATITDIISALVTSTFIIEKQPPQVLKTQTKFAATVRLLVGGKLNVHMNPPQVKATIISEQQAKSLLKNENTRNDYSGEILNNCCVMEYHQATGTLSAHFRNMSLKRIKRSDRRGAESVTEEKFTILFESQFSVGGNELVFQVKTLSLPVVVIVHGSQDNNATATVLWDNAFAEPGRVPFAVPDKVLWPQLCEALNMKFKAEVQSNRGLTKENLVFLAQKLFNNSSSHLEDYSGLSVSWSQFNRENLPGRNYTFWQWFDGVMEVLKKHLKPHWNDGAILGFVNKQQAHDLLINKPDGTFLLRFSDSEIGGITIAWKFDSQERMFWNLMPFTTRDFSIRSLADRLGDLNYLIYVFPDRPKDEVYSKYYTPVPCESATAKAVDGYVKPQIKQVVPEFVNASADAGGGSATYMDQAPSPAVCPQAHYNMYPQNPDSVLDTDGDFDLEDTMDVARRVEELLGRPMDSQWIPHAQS

With `CC(C)(C)c1ccc(CN(C(=O)CN(Cc2c(F)c(F)c(F)c(F)c2F)S(=O)(=O)c2ccc(F)cc2)c2ccc(C(=O)NO)cc2)cc1`, the IC50 in the series with Panc1005 was determined as 970 nM; in series [1], 190 nM; in the series with Pa03C, 1560 nM; in the series with MDA-MB-231, 2720 nM. The inhibition result in series [2], in series [5] and in series [6] was “inactive” throughout. Also, the Stability entry in series [3] was “Stable”. Besides, in [4], the “Ratio IC50” value was 5 - 6. For the same compound, the result in the series filed under Homo sapiens was Active. This compound also showed a half-life in [7] of 5 h.

The IC50 is the concentration needed to halve the response being measured. For orientation: half-life means the time in which the quantity being followed falls by half. A low value points to rapid decline.
